This note sets out measurements from the array DNA melting data of Ke et al. (doi:10.1101/2024.01.08.574731).

A short description of data set [1]: folding enthalpy; higher = less favourable; fluorescence melt of hairpins on a sequencing array, two-state fit. To be noted: sodium 0.088 M. In short, it runs like this:
(§1)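 Cy3 fluorescence of library hairpins on a sequenced MiSeq flow cell, with annealed Cy3 and quencher oligos, was imaged in 50 mM Na-HEPES pH 8.0, 25 mM NaCl in 2.5 °C steps up to 60 °C. Signals were normalised to pre-quench Cy3 and to control variants. Melting temperature and folding enthalpy came from bootstrapped two-state fits, inverse-variance combined over four replicates. Fitted temperatures were raised by 9.35 °C to match UV melts.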

The nature of data set [2]: melting temperature; fluorescence melt of hairpins on a sequencing array, two-state fit, raised by 9.35 °C to match UV melts. Particulars: sodium 0.088 M. In short, it runs like this: as §1

For the sequence AACACGAAAGTGTT (((((....))))), in data set [1], the folding enthalpy was -18.9 kcal/mol. In addition, the Tm in data set [2] amounted to 56.8 °C.
The matching figures for AACGGGAAACCGTT (((((....))))): -18.5 kcal/mol and 50.6 °C.
AACTCGAAAGAGTT (((((....))))): the folding enthalpy in data set [1] was -17.7 kcal/mol. Also, the Tm in data set [2] came to 50.7 °C.
With AATTGGAAACAATT (((((....))))), in data set [1], the folding enthalpy was -11.3 kcal/mol. Besides, the Tm in data set [2] stood at 31.6 °C.
Take ACAATGAAAATTGT (((((....))))): the folding enthalpy in data set [1] is -11.1 kcal/mol. The Tm in data set [2] was 34.8 °C.
For ACACAGAAATGTGT (((((....))))), in that order: -14.7 kcal/mol and 45.9 °C.
For ACCAGGAAACTGGT (((((....))))), in that order: -21.4 kcal/mol and 49.2 °C.
On to ACCGTGAAAACGGT (((((....))))), for which the folding enthalpy in data set [1] was -17 kcal/mol. Also, the Tm in data set [2] came to 55.4 °C.
Consider ACGGAGAAATCCGT (((((....))))), for which the folding enthalpy in data set [1] is -19 kcal/mol. Moreover, in data set [2], the Tm came to 49.2 °C.
The matching figures for ACTAGGAAACTAGT (((((....))))): -13.9 kcal/mol and 37.9 °C.
The matching figures for ACTCAGAAATGAGT (((((....))))): -22 kcal/mol and 36.7 °C.
For ACTGGGAAACCAGT (((((....))))), in that order: -15.9 kcal/mol and 47.6 °C.
With AGAAGCAGAAATGGTTCT ((((.((....)).)))), the folding enthalpy in data set [1] was -27.4 kcal/mol. For the same sequence, the Tm in data set [2] was found to be 34.5 °C.
The matching figures for AGACAGAAATGTCT (((((....))))): -15.8 kcal/mol and 41.7 °C.
AGAGTGAAAACTCT (((((....))))): the folding enthalpy in data set [1] is -16.6 kcal/mol. Further, in data set [2], the Tm was 40.8 °C.
As for AGATTGAAAAATCT (((((....))))), in data set [1], the folding enthalpy is -10.8 kcal/mol. In addition, the Tm in data set [2] was found to be 28.9 °C.
For the sequence AGCGTGAAAACGCT (((((....))))), the folding enthalpy in data set [1] is -18.5 kcal/mol. Besides, the Tm in data set [2] is 65.6 °C.
In the case of AGCTCGAAAGAGCT (((((....))))), the folding enthalpy in data set [1] is -20.8 kcal/mol. For the same sequence, the Tm in data set [2] is 68.6 °C.
For AGCTGGAAACAGCT (((((....))))), in that order: -23.3 kcal/mol and 54.3 °C.
Regarding AGGCTGAAAAGCCT (((((....))))), in data set [1], the folding enthalpy is -16.9 kcal/mol. Moreover, the Tm in data set [2] was found to be 62.6 °C.
For AGGTGGAAACACCT (((((....))))), the folding enthalpy in data set [1] was -19.2 kcal/mol. Further, the Tm in data set [2] was 52.6 °C.
For AGTAACTGAAAAGTTACT (((((((....))))))), in that order: -32.3 kcal/mol and 51.6 °C.
For AGTATGAAAATACT (((((....))))), in that order: -15.2 kcal/mol and 32 °C.
For the sequence AGTCAGAAATGACT (((((....))))), the folding enthalpy in data set [1] is -18.9 kcal/mol. In data set [2], the Tm was 43.3 °C.
The matching figures for ATCATGAAAATGAT (((((....))))): -13.8 kcal/mol and 38.5 °C.
The matching figures for ATCCTGAAAAGGAT (((((....))))): -18.9 kcal/mol and 45.2 °C.
The matching figures for ATGACGAAAGTCAT (((((....))))): -19.1 kcal/mol and 56.8 °C.
With ATGCTGAAAAGCAT (((((....))))), the folding enthalpy in data set [1] is -18.6 kcal/mol. Besides, the Tm in data set [2] is 50.8 °C.
The matching figures for ATGTGGAAACACAT (((((....))))): -20.3 kcal/mol and 46.1 °C.
The matching figures for CAACGGAAACGTTG (((((....))))): -25.9 kcal/mol and 52.6 °C.
In the case of CAAGCAGAAATGGTTG (((.((....)).))), the folding enthalpy in data set [1] was -19.3 kcal/mol. The Tm in data set [2] amounted to 33.6 °C.
The matching figures for CAATCCGAAAGGCTTG (((.((....)).))): -17 kcal/mol and 34.7 °C.
On to CAATTGAAAAATTG (((((....))))), for which the folding enthalpy in data set [1] was -13.6 kcal/mol. Besides, in data set [2], the Tm was determined as 35.6 °C.
For CACAGGAAACTGTG (((((....))))), in that order: -21 kcal/mol and 50.2 °C.
In the case of CACCTGAAAAGGTG (((((....))))), the folding enthalpy in data set [1] is -23.8 kcal/mol. In addition, the Tm in data set [2] came out at 54.4 °C.
For CACGTGAAAACGTG (((((....))))), in that order: -24.9 kcal/mol and 58.6 °C.
For the sequence CACTTGAAAAAGTG (((((....))))), the folding enthalpy in data set [1] is -21.2 kcal/mol. In data set [2], the Tm worked out at 43.6 °C.
Take CAGCAGAAATGCTG (((((....))))): the folding enthalpy in data set [1] was -25.6 kcal/mol. Further, the Tm in data set [2] was 53 °C.
Consider CAGGGGAAACCCTG (((((....))))), for which the folding enthalpy in data set [1] was -23.2 kcal/mol. Besides, in data set [2], the Tm came to 52.5 °C.
For CAGTGGAAACACTG (((((....))))), in that order: -23 kcal/mol and 51.7 °C.
Regarding CATATGAAAATATG (((((....))))), the folding enthalpy in data set [1] is -11.8 kcal/mol. In data set [2], the Tm came out at 32.2 °C.
In the case of CATGGGAAACCATG (((((....))))), in data set [1], the folding enthalpy is -22.3 kcal/mol. For the same sequence, in data set [2], the Tm came to 47.8 °C.
As to CATGTGAAAACATG (((((....))))), in data set [1], the folding enthalpy is -23.3 kcal/mol. Moreover, the Tm in data set [2] stood at 47.2 °C.
For the sequence CCAACGAAAGTTGG (((((....))))), the folding enthalpy in data set [1] is -25.4 kcal/mol. For the same sequence, in data set [2], the Tm came to 58 °C.
For CCAGGGAAACCTGG (((((....))))), in that order: -20.6 kcal/mol and 53 °C.
Regarding CCCAGGAAACTGGG (((((....))))), the folding enthalpy in data set [1] was -20.4 kcal/mol. Besides, the Tm in data set [2] came out at 54.3 °C.
Turning to CCCATGAAAATGGG (((((....))))), the folding enthalpy in data set [1] was -20.9 kcal/mol. Moreover, the Tm in data set [2] came out at 51.2 °C.
For CCCCTGAAAAGGGG (((((....))))), in that order: -25.4 kcal/mol and 57.2 °C.
The matching figures for CCGAGGAAACTCGG (((((....))))): -23.9 kcal/mol and 55.9 °C.
In the case of CCGATGAAAATCGG (((((....))))), the folding enthalpy in data set [1] is -21.4 kcal/mol. The Tm in data set [2] was 55.6 °C.
Take CCGTAGAAATACGG (((((....))))): the folding enthalpy in data set [1] was -17.8 kcal/mol. For the same sequence, the Tm in data set [2] came to 47.3 °C.
Consider CCTAAGAAATTAGG (((((....))))), for which the folding enthalpy in data set [1] is -8.08 kcal/mol. Further, in data set [2], the Tm was 28.1 °C.
Consider CCTACGAAAGTAGG (((((....))))), for which, in data set [1], the folding enthalpy was -20.4 kcal/mol. For the same sequence, the Tm in data set [2] stood at 57 °C.
With CCTCTGAAAAGAGG (((((....))))), the folding enthalpy in data set [1] is -20.4 kcal/mol. For the same sequence, the Tm in data set [2] worked out at 48.7 °C.
Turning to CGAAACGGAAACGTGTCG (((.(((....))).))), the folding enthalpy in data set [1] is -31.5 kcal/mol. For the same sequence, the Tm in data set [2] turned out to be 47.5 °C.
Take CGAAAGCGGAAACGCTCG (((..(((....)))))): the folding enthalpy in data set [1] is -18.2 kcal/mol. Also, in data set [2], the Tm was found to be 43.5 °C.
For CGAAATCGGAAACGATCG (((..(((....)))))), in that order: -22.6 kcal/mol and 34 °C.
The matching figures for CGAACCGGAAACGGATCG (((.(((....))).))): -27.6 kcal/mol and 51.6 °C.
The matching figures for CGAACGGAAACGTATTCG ((((((....)))..))): -17.7 kcal/mol and 29.1 °C.
Consider CGAACGGAAACGTCCTCG ((((((....)))..))), for which the folding enthalpy in data set [1] is -11.4 kcal/mol. The Tm in data set [2] came out at 26.2 °C.
For the sequence CGAACGGAAACGTCTCG ((((((....))).))), the folding enthalpy in data set [1] was -29.3 kcal/mol. Besides, in data set [2], the Tm was determined as 36.8 °C.
With CGAACGGAAACGTGATCG ((((((....)))..))), the folding enthalpy in data set [1] is -19.6 kcal/mol. The Tm in data set [2] came to 28.6 °C.
For CGAACGGAAACGTTGTCG ((((((....)))..))), in that order: -14.1 kcal/mol and 36.3 °C.
For CGAACGGAAACGTTTCG ((((((....))).))), in that order: -26.2 kcal/mol and 46.1 °C.
For CGAACGGAAACGTTTTCG ((((((....)))..))), in that order: -16.3 kcal/mol and 30.4 °C.
In the case of CGAAGCGGAAACGCGTCG (((.(((....))).))), in data set [1], the folding enthalpy is -29.1 kcal/mol. For the same sequence, the Tm in data set [2] was found to be 55.1 °C.
CGACAACGGAAACGTTCG (((..(((....)))))): the folding enthalpy in data set [1] was -14.3 kcal/mol. The Tm in data set [2] turned out to be 35.9 °C.
For CGACCCCGGAAACGGTCG (((..(((....)))))), in that order: -21.3 kcal/mol and 44.4 °C.
The matching figures for CGACCGGAAACGGATCG ((((((....))).))): -33.3 kcal/mol and 48.5 °C.
As for CGACCGGAAACGGATTCG ((((((....)))..))), the folding enthalpy in data set [1] was -16.2 kcal/mol. Also, the Tm in data set [2] came out at 33.6 °C.
For CGACCGGAAACGGCTTCG ((((((....)))..))), in that order: -17 kcal/mol and 28.5 °C.
For CGACCGGAAACGGGTCG ((((((....))).))), in that order: -32.4 kcal/mol and 56.9 °C.
Take CGACGACGGAAACGTTCG (((..(((....)))))): the folding enthalpy in data set [1] was -14.5 kcal/mol. In data set [2], the Tm came to 36.9 °C.
On to CGACGCGGAAACGCTTCG (((.(((....))).))), for which the folding enthalpy in data set [1] is -33.6 kcal/mol. In addition, the Tm in data set [2] was 50.5 °C.
For CGACGGCGGAAACGCTCG (((..(((....)))))), in that order: -15.4 kcal/mol and 38.3 °C.
The matching figures for CGACTCGGAAACGAATCG (((.(((....))).))): -33.6 kcal/mol and 41.9 °C.
The matching figures for CGAGACCGGAAACGGTCG (((..(((....)))))): -23.4 kcal/mol and 57.1 °C.
